Measurements from different studies.
Protocols differ between the studies behind these lines.
LATS1: Serine/threonine-protein kinase LATS1 (LATS1, Homo sapiens, UniProt O95835)
KMT5A: N-lysine methyltransferase KMT5A (KMT5A, Homo sapiens, UniProt Q9NQR1)
PRKCB: Protein kinase C beta type (PRKCB, Homo sapiens, UniProt P05771)
ADRA2A: Alpha-2A adrenergic receptor (ADRA2A, Homo sapiens, UniProt P08913)

Compound	target	read-out	mode	method	cell line	concentration	inhibition [%]
Cn1cnc(Br)c1C1=CN(c2ncnc3[nH]cnc23)CCS1	LATS1	enzyme activity	inhibitor	radiometric	–	2 µM	97.3
Cc1cc(-c2ccc(/N=N/c3ccc4c(S(=O)(=O)O)cc(S(=O)(=O)O)c(N)c4c3O)c(C)c2)ccc1/N=N/c1ccc2c(S(=O)(=O)O)cc(S(=O)(=O)O)c(N)c2c1O	KMT5A	cell-free assay	–	–	–	10 µM	78
CSc1nc(C)c(-c2ccnc(Nc3ccc(N4CCOCC4)cc3)c2)[nH]1	PRKCB	enzyme activity	inhibitor	–	–	10 µM	1.3
CSCCC(NC=O)C(=O)NC(C)C(=O)O (stereo not drawn)	KMT5A	cell-free assay	–	–	–	10 µM	33
COc1cc(NC(C)=O)c(Cl)cc1C(=O)Nc1nccs1	Androgen receptor (AR, Homo sapiens, UniProt P10275)	cell-free assay	–	–	–	10 µM	-19.5
CCCCCCCCCCCCCCCc1cccc(O)c1C(=O)O	Histone acetyltransferase p300 (EP300, Homo sapiens, UniProt Q09472)	enzyme activity	inhibitor	fluorescence	–	52 µM	~60
O=C(O[C@@H]1Cc2c(O)cc(O)cc2O[C@@H]1c1cc(O)c(=O)c2c(O)c(O)cc([C@H]3Oc4cc(O)cc(O)c4C[C@H]3OC(=O)c3cc(O)c(O)c(O)c3)c2c1)c1cc(O)c(O)c(O)c1	KMT5A	cell-free assay	–	–	–	10 µM	26
CCN1CCN(Cc2ccc(NC(=O)c3ccc(C)c(Oc4ccnc5[nH]ccc45)c3)cc2C(F)(F)F)CC1	Receptor-interacting serine/threonine-protein kinase 4 (RIPK4, Homo sapiens, UniProt P57078)	target engagement in cells	inhibitor	chemoproteomics	A-375	5 µM	-11.6
Cc1ccc(Nc2nccc(N(C)c3ccc4c(C)n(C)nc4c3)n2)cc1S(N)(=O)=O	PRKCB	enzyme activity	inhibitor	–	–	10 µM	5
O=C(Oc1cc(O)cc2c1C[C@@H](OC(=O)c1cc(O)c(O)c(O)c1)[C@@H](c1cc(O)c(O)c(O)c1)O2)c1cc(O)c(O)c(O)c1	KMT5A	cell-free assay	–	–	–	10 µM	6
Cc1ccc(CNC(=O)[C@H](CCc2ccccc2)NC(=O)[C@H](CCc2ccccc2)NC(=O)[C@H](CCc2ccccc2)NC(=O)c2cnc(C)cn2)cc1	Plasminogen (PLG, Homo sapiens, UniProt P00747)	enzyme activity	inhibitor	–	–	100 µM	-20
COc1ccc(C(=O)c2coc3c2C(=O)C(=O)C=C3)cc1	Peptide deformylase, mitochondrial (Homo sapiens, UniProt Q9HBH1)	enzyme activity	inhibitor	–	–	100 µM	≥ 100
Cn1cncc1C1=CN(c2ncnc3[nH]cnc23)CCS1	LATS1	enzyme activity	inhibitor	radiometric	–	2 µM	96.1
CN(C)C1CCN(CC#Cc2nn(C3CCCC3)c3nc(NCc4ccccc4)ncc23)C1 (stereo not drawn)	cAMP-dependent protein kinase catalytic subunit alpha (PRKACA, Homo sapiens, UniProt P17612)	enzyme activity	inhibitor	FRET	–	10 µM	12
O=c1c(-c2cc(O)c(O)c(O)c2)coc2cc(O)c(O)c(O)c12	KMT5A	cell-free assay	–	–	–	10 µM	9
O=C(c1ccc(Cl)cc1)N(Cc1ccccc1)C1CCCCC1	Cholecystokinin receptor type A (CCKAR, Homo sapiens, UniProt P32238)	cell-free assay	–	–	–	10 µM	-9.6
COc1cc(-c2cc(-c3ccc(N4CCNCC4)cc3)cnc2N)cc(OC)c1OC	Tyrosine-protein kinase ABL1 (ABL1, Homo sapiens, UniProt P00519, T315I)	enzyme activity	inhibitor	–	–	1 µM	57
O=C(c1ccc(F)cc1)N(Cc1ccccc1)C1CCCCC1	ADRA2A	cell-free assay	–	–	–	10 µM	13
O=C(O[C@@H]1Cc2c(O)cc(O)cc2O[C@@H]1c1cc(O)c(O)c(O)c1-c1c([C@H]2Oc3cc(O)cc(O)c3C[C@H]2O)cc(O)c(O)c1O)c1cc(O)c(O)c(O)c1	KMT5A	cell-free assay	–	–	–	10 µM	17
CNC(=O)c1cc(Oc2ccc(NC(=O)Nc3ccc(Cl)c(C(F)(F)F)c3)cc2)ccn1	PRKCB	enzyme activity	inhibitor	–	–	10 µM	-3
COc1cc2ncnc(Nc3ccc(Oc4ccccc4)c(C)c3C)c2cc1OC	PRKCB	enzyme activity	inhibitor	–	–	1 µM	9
COc1cc(-c2cc(-c3ccc(N4CCNCC4)cc3)cnc2C)cc(OC)c1OC	LATS1	enzyme activity	inhibitor	–	–	0.1 µM	4
CCN1CCN(Cc2ccc(NC(=O)c3ccc(C)c(/C=C/c4cnc5[nH]ccc5c4OC)c3)cc2C(F)(F)F)CC1	Serine/threonine-protein kinase greatwall (MASTL, Homo sapiens, UniProt Q96GX5)	target engagement in cells	inhibitor	chemoproteomics	A-375	5 µM	-18.6
O=C1C=CC(=O)c2c(O)cccc21	KMT5A	cell-free assay	–	–	–	10 µM	19
Oc1cccc(Nc2nc(-c3ccc(F)cc3F)cs2)c1	ADRA2A	cell-free assay	–	–	–	10 µM	-22.5
COc1cc(NC(C)CCCN)c2ncccc2c1 (stereo not drawn)	KMT5A	cell-free assay	–	–	–	10 µM	28
CCN(CC)CCNC(=O)c1c(C)[nH]c(/C=C2\C(=O)Nc3ccc(F)cc32)c1C	cAMP-dependent protein kinase catalytic subunit alpha (PRKACA, Bos taurus, UniProt P00517)	enzyme activity	inhibitor	–	–	0.3 µM	0
